Data reported in ChEMBL document CHEMBL2057149 (J Med Chem, 2012).
The source made the active and inactive calls. The rule behind the calls is not given here.

Experiments:
[1] = tested on: HUVEC; test: Antiangiogenic activity in HUVEC cells assessed as inhibition of tube formation at 10 uM after 18 hrs by matrigel assay; assay type: functional; conditions: Homo sapiens
In short: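 HUVECs (passage 4 or 5, 70–80% confluent) suspended at 4 × 10⁵/mL in EGM2 with all supplements except heparin, mixed 1:1 with compound (final 10, 50 or 100 μM) in triplicate. Plated on growth factor-reduced Matrigel for 18 h. Branching nodes joining ≥3 tubules counted manually by phase-contrast microscopy. Reported as % inhibition versus untreated cells.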

[2] = tested on: HUVEC; test: Antiangiogenic activity in FGF1-stimulated HUVEC cells after 72 hrs by CellTiter assay; assay type: functional, cell-based; conditions: Homo sapiens
[3] = tested on: HUVEC; test: Antiangiogenic activity in VEGF-stimulated HUVEC cells after 72 hrs by CellTiter assay; assay type: functional, cell-based; conditions: Homo sapiens
[4] = tested on: Plasma; test: Anticoagulant activity in pooled human plasma assessed as activated partial thromboplastin time at 0.1 mg/ml; assay type: ADME, cell-free
In short: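 APTT of pooled normal human plasma measured with compound at 0–100 μg/mL in PBS on a ball coagulameter, using unfractionated heparin as the reference. Normal range 26–36 s; coefficient of variation 2% at 36 s and 5–7% at 90 s or above. Values are the mean of two determinations.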

[5] = tested on: HMVEC; test: Antiangiogenic activity in FGF2-stimulated HMVEC cells after 72 hrs by CellTiter assay; assay type: functional, cell-based; conditions: Homo sapiens
[6] = target: Vascular endothelial growth factor A (Homo sapiens) (UniProt P15692); test: Binding affinity to VEGF by surface plasmon resonance assay
[7] = target: T1, Heparanase (Homo sapiens, UniProt Q9Y251); test: Inhibition of human recombinant heparanase after 2 to 24 hrs by WST1 dye based fondaparinux assay
T1 sequence (Q9Y251 whole entry): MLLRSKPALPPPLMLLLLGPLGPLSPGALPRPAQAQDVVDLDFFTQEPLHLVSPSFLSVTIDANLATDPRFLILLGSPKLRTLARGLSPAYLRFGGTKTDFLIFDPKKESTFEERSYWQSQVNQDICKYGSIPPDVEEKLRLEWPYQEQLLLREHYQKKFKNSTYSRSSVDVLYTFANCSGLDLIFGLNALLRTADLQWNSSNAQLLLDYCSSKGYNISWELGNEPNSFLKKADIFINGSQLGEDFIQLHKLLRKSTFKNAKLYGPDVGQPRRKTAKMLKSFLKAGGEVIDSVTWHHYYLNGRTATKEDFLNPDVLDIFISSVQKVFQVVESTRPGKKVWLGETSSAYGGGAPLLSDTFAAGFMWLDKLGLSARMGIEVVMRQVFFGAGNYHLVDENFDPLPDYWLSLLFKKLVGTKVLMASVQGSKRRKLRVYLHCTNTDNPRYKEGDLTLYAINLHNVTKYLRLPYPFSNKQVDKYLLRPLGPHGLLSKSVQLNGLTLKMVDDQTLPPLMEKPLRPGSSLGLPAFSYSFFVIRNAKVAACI

[8] = target: Fibroblast growth factor 1 (Homo sapiens, UniProt P05230); test: Binding affinity to FGF-1 by surface plasmon resonance assay
Chain of Fibroblast growth factor 1 (P05230 whole entry): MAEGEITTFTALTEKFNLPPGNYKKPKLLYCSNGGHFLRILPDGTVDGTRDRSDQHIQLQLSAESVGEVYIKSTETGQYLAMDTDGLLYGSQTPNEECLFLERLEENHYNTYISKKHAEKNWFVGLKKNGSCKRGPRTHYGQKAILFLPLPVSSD
In short: (§1)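 Solution-affinity SPR on heparin-coated CM4 chips. FGF-1 measured in HBS-EP (10 mM HEPES pH 7.4, 150 mM NaCl, 3.0 mM EDTA, 0.005% polysorbate 20); FGF-2 measured in HBS-EP with 300 mM NaCl. Kd is the average of at least duplicate measurements ± SD.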

[9] = tested on: HUVEC; test: Antiangiogenic activity in FGF2-stimulated HUVEC cells after 72 hrs by CellTiter assay; assay type: functional, cell-based; conditions: Homo sapiens
[10] = tested on: HMVEC; test: Antiangiogenic activity in VEGF-stimulated HMVEC cells after 72 hrs by CellTiter assay; assay type: functional, cell-based; conditions: Homo sapiens
[11] = tested on: Plasma; test: Anticoagulant activity in pooled human plasma assessed as prolongation of the recalcification time at 0.1 mg/ml by Heptest assay; assay type: ADME, cell-free
In short: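 Heptest clotting time in pooled normal human plasma; normal range 13–20 s. Values are the mean of two determinations.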

[12] = target: Fibroblast growth factor 2 (Homo sapiens, UniProt P09038); test: Binding affinity to FGF-2 by surface plasmon resonance assay; in short: as §1
Chain of Fibroblast growth factor 2 (P09038 143-288 limits assumed): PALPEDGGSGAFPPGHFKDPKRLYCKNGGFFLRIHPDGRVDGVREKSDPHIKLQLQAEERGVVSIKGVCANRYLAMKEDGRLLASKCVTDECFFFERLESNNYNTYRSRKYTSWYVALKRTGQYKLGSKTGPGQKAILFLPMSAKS

[13] = tested on: HMVEC; test: Antiangiogenic activity in FGF1-stimulated HMVEC cells after 72 hrs by CellTiter assay; assay type: functional, cell-based; conditions: Homo sapiens
[14] = tested on: Aorta; test: Antiangiogenic activity in Sprague-Dawley rat aorta assessed as inhibition of tube formation dosed daily at 10 uM measured up to 8 days by matrigel assay; assay type: functional
In short: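 Aortas from 6–10-week Sprague–Dawley rats were cut into 1 mm rings, bisected and embedded in Matrigel. Cultured in EBM-2 with 2% FCS and supplements except heparin, without exogenous growth factors. Compound was usually given at two concentrations within 1–50 μM from 10 mM PBS stocks, replenished every 48 h. Microvessels were scored 0–5 up to 8 days by two independent investigators.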

[15] = tested on: Aorta; test: Antiangiogenic activity in Sprague-Dawley rat aorta assessed as inhibition of tube formation measured up to 8 days by matrigel assay; assay type: functional, tissue-based; conditions: 192 h
In short: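 Aortas from 6–10-week Sprague–Dawley rats cut into 1 mm rings, bisected and embedded in Matrigel. Cultured in EBM-2 with 2% FCS, supplements but no heparin and no added growth factor. Compound usually given at two concentrations within 1–50 μM (10 mM PBS stock), medium renewed every 48 h. Microvessels scored 0–5 up to 8 days by two independent observers.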

[16] = tested on: Rattus norvegicus; test: Elimination half life in Sprague-Dawley rat at 10 mg/kg, sc using [3H]-labeled compound administered as three bolus doses at 96 hrs interval; assay type: ADME, organism-based; set-up: dose 10 mg/kg, route subcutaneous; conditions: in vivo
[17] = tested on: Aorta; test: Cytotoxicity against Sprague-Dawley rat aorta assessed as VEGF-induced microvessel formation measured 6 days post compound treatment grown on fresh medium containing VEGF; assay type: tissue-based; conditions: 144 h
In short: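 Viability check on rat aortic ring cultures: after compound exposure, compound/medium withdrawn on day 6 or 7 and replaced with complete medium containing VEGF (typically 10 ng/mL) for up to 7 further days. Renewed microvessel sprouting taken as evidence of viable tissue.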

[18] = tested on: HUVEC; test: Antiangiogenic activity in HUVEC cells assessed as inhibition of tube formation after 18 hrs by matrigel assay; assay type: functional, cell-based; conditions: Homo sapiens
In short: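 HUVECs at passage 4–5 (70–80% confluent) resuspended at 4 × 10⁵/mL in EGM2 with all supplements except heparin. Cells mixed with compound to final 10, 50 or 100 μM and plated in triplicate on growth-factor-reduced Matrigel for 18 h. Branching nodes joining three or more tubules counted by phase-contrast microscopy; percent inhibition versus untreated cells.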

SMILES	inhibition at 10 µM [1] [%]	IC50 [2] [nM]	IC50 [3] [nM]	APTT [4] [s]	Activity [5]	Kd [6] [nM]	Ki [7] [nM]	Kd [8] [nM]	IC50 [9] [nM]	Activity [10]	Time [11] [s]	Kd [12] [nM]	Activity [13]	inhibition (INH) [14] [%]	IC50 [15] [nM]	beta t1/2 [16] [h]	Activity [17]	IC50 [18] [nM]
CCCCCCCCCCCCCCCCCC(=O)NCCCO[C@H]1O[C@H](COS(=O)(=O)[O-])[C@@H](OS(=O)(=O)[O-])[C@H](OS(=O)(=O)[O-])[C@@H]1O[C@H]1O[C@H](COS(=O)(=O)[O-])[C@@H](OS(=O)(=O)[O-])[C@H](O[C@H]2O[C@H](COS(=O)(=O)[O-])[C@@H](OS(=O)(=O)[O-])[C@H](O[C@H]3O[C@H](COS(=O)(=O)[O-])[C@@H](OS(=O)(=O)[O-])[C@H](OS(=O)(=O)[O-])[C@@H]3OS(=O)(=O)[O-])[C@@H]2OS(=O)(=O)[O-])[C@@H]1OS(=O)(=O)[O-].[Na+].[Na+].[Na+].[Na+].[Na+].[Na+].[Na+].[Na+].[Na+].[Na+].[Na+].[Na+].[Na+]	> 80	1540	600	68.1	Active	40	6	0.44	700	Active	24.5	108	Active	–	–	–	–	–
CC(C)CCC[C@@H](C)[C@H]1CC[C@H]2[C@@H]3CC[C@H]4C[C@@H](O[C@H]5O[C@H](COS(=O)(=O)[O-])[C@@H](OS(=O)(=O)[O-])[C@H](OS(=O)(=O)[O-])[C@@H]5O[C@H]5O[C@H](COS(=O)(=O)[O-])[C@@H](OS(=O)(=O)[O-])[C@H](O[C@H]6O[C@H](COS(=O)(=O)[O-])[C@@H](OS(=O)(=O)[O-])[C@H](O[C@H]7O[C@H](COS(=O)(=O)[O-])[C@@H](OS(=O)(=O)[O-])[C@H](OS(=O)(=O)[O-])[C@@H]7OS(=O)(=O)[O-])[C@@H]6OS(=O)(=O)[O-])[C@@H]5OS(=O)(=O)[O-])CC[C@]4(C)[C@H]3CC[C@]12C.[Na+].[Na+].[Na+].[Na+].[Na+].[Na+].[Na+].[Na+].[Na+].[Na+].[Na+].[Na+].[Na+]	> 80	1290	1200	94	Active	22	5.8	0.6	800	Active	28	160	Active	>80	–	–	–	–
CC(C)CCC[C@@H](C)[C@H]1CC[C@H]2[C@@H]3CC[C@H]4C[C@@H](O[C@@H]5O[C@H](COS(=O)(=O)[O-])[C@@H](O[C@H]6O[C@H](COS(=O)(=O)[O-])[C@@H](O[C@H]7O[C@H](COS(=O)(=O)[O-])[C@@H](O[C@H]8O[C@H](COS(=O)(=O)[O-])[C@@H](OS(=O)(=O)[O-])[C@H](OS(=O)(=O)[O-])[C@H]8OS(=O)(=O)[O-])[C@H](OS(=O)(=O)[O-])[C@H]7OS(=O)(=O)[O-])[C@H](OS(=O)(=O)[O-])[C@H]6OS(=O)(=O)[O-])[C@H](OS(=O)(=O)[O-])[C@H]5OS(=O)(=O)[O-])CC[C@]4(C)[C@H]3CC[C@]12C.[Na+].[Na+].[Na+].[Na+].[Na+].[Na+].[Na+].[Na+].[Na+].[Na+].[Na+].[Na+].[Na+]	> 80	–	–	71.9	Active	28.9	–	–	–	Active	28.6	390	Active	>80	1100	> 50	Non-toxic	2000
CC(C)CCC[C@@H](C)[C@H]1CC[C@H]2[C@@H]3CC[C@H]4C[C@@H](OCc5cn([C@@H]6O[C@H](COS(=O)(=O)[O-])[C@@H](O[C@H]7O[C@H](COS(=O)(=O)[O-])[C@@H](O[C@H]8O[C@H](COS(=O)(=O)[O-])[C@@H](O[C@H]9O[C@H](COS(=O)(=O)[O-])[C@@H](OS(=O)(=O)[O-])[C@H](OS(=O)(=O)[O-])[C@H]9OS(=O)(=O)[O-])[C@H](OS(=O)(=O)[O-])[C@H]8OS(=O)(=O)[O-])[C@H](OS(=O)(=O)[O-])[C@H]7OS(=O)(=O)[O-])[C@H](OS(=O)(=O)[O-])[C@H]6OS(=O)(=O)[O-])nn5)CC[C@]4(C)[C@H]3CC[C@]12C.[Na+].[Na+].[Na+].[Na+].[Na+].[Na+].[Na+].[Na+].[Na+].[Na+].[Na+].[Na+].[Na+]	–	2300	2200	104	Active	95	3.7	9.7	640	Active	45.5	390	Active	>80	–	–	–	–
